Data published in ChEMBL document CHEMBL1156927, “New pterocarpanquinones: synthesis, antineoplasic activity on cultured human malignant cell lines and TNF-alpha modulation in human PBMC cells” (Bioorg Med Chem, 2010).
Activity calls are given as the source filed them. The calls are words filed in the database; no cut-off is given here.

Key:
K562 = assay: Growth inhibition of human K562 cells after 24 to 72 hrs by MTT assay; assay type: functional, cell-based
Summary of the method: (§1)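 Leukemic lines in medium with 50 µM β-mercaptoethanol, 25 mM Hepes pH 7.4, antibiotics and 10% heat-inactivated FCS (Daudi 20% FCS; Lucena-1 kept with 60 nM vincristine to maintain MDR phenotype). Cells exposed to compound for 24, 48 or 72 h. Viability by MTT: 3 h at 37 °C, DMSO solubilisation, absorbance at 490 nm.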

HL-60 = assay: Growth inhibition of human HL60 cells after 72 hrs by MTT assay; assay type: functional, cell-based; conditions: HL-60, 72 h
Summary of the method: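 2 × 10⁴ cells/mL seeded in drug-free medium or medium with a range of compound concentrations, 72 h at 37 °C, 5% CO₂. MTT read-out: 3 h incubation, formazan dissolved in DMSO, A490. IC50 = concentration inhibiting growth by 50%. Mean of three independent experiments, triplicate wells.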

[1] = Growth inhibition of human K562-Lucena 1 cells after 24 to 72 hrs by MTT assay; assay type: functional; summary of the method: as §1
Daudi = assay: Growth inhibition of human Daudi cells after 24 to 72 hrs by MTT assay; assay type: functional, cell-based; summary of the method: as §1
PBMC [2] = assay: Growth inhibition of phytohemagglutinin-activated human PBMC cells after 24 to 72 hrs by MTT assay; assay type: cell-based
Raji = assay: Growth inhibition of human Raji cells after 24 to 72 hrs by MTT assay; assay type: functional, cell-based; summary of the method: as §1
Jurkat = assay: Growth inhibition of human Jurkat cells after 24 to 72 hrs by MTT assay; assay type: functional, cell-based; summary of the method: as §1
A549 = assay: Growth inhibition of human A549 cells after 72 hrs by MTT assay; assay type: functional, cell-based; conditions: A549, 72 h
Summary of the method: (§2)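 Adherent lung cancer cells allowed to attach 24 h, then exposed to compound. 2 × 10⁴ cells/mL in drug-free or compound-containing medium, 72 h at 37 °C, 5% CO₂. MTT added, 3 h at 37 °C, formazan dissolved in DMSO, absorbance at 490 nm. IC50 from three independent experiments, each concentration in triplicate.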

NCI-H460 = assay: Growth inhibition of human H460 cells after 72 hrs by MTT assay; assay type: functional, cell-based; conditions: NCI-H460, 72 h; summary of the method: as §2
[3] = Growth inhibition of human GLC4 cells after 72 hrs by MTT assay; assay type: functional, cell-based; conditions: GLC4, 72 h; summary of the method: as §2
PBMC [4] = assay: Antiinflammatory activity in human PBMC assessed reduction of LPS-stimulated TNFalpha production at 25 uM after 2 hrs by ELISA; assay type: functional, cell-based
Summary of the method: (§3)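 PBMC at 10⁶ cells/mL stimulated with 2 µg/mL E. coli 055:B5 LPS for 2 h at 37 °C, 5% CO₂, co-incubated with vehicle (0.5% DMSO in RPMI 1640) or compound at several concentrations. TNF-α measured in supernatants. Three experiments, mean ± SEM.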

PBMC [5] = assay: Antiinflammatory activity in human PBMC assessed inhibition of LPS-stimulated TNFalpha production at 100 uM after 2 hrs by ELISA; assay type: functional; summary of the method: as §3
[6] = Toxicity in LPS-stimulated human PBMC cells assessed as cell viability at 100 uM; assay type: cell-based

Structure (SMILES): O=C1C2=C(C(=O)c3ccccc31)[C@H]1Oc3ccc(Cl)cc3[C@H]1CO2 (racemic)
- IC50 (K562): 6.77 µM
- IC50 (HL-60): 4.87 µM

Structure (SMILES): O=C1C2=C(C(=O)c3ccccc31)[C@H]1Oc3ccc(Br)cc3[C@H]1CO2 (racemic)
- IC50 (K562): 5.7 µM
- IC50 (HL-60): 4.87 µM

Structure (SMILES): COc1cc2c(cc1O)[C@H]1COC3=C(C(=O)c4ccccc4C3=O)[C@H]1O2 (racemic)
- IC50 (K562): 2.18 µM

Structure (SMILES): O=C1C2=C(C(=O)c3ccccc31)[C@H]1Oc3ccc([N+](=O)[O-])cc3[C@H]1CO2 (racemic)
- IC50 (K562): 3.48 µM
- IC50 (HL-60): 0.4 µM

Structure (SMILES): CO[C@@]12[C@H](COC(N)=O)C3=C(C(=O)C(C)=C(N)C3=O)N1C[C@@H]1N[C@@H]12 [MITOMYCIN]
- IC50 (K562): 0.47 µM
- IC50 [1]: 2.75 µM
- IC50 (Daudi): 0.45 µM
- IC50 (PBMC [2]): 4.03 µM

Structure (SMILES): O=C1C2=C(C(=O)c3ccccc31)[C@H]1Oc3ccccc3[C@H]1CO2 [PTEROCARPANQUINONE]
- IC50 (K562): 1.67 µM
- IC50 (HL-60): 2 µM
- IC50 [1]: 2.75 µM
- IC50 (Raji): 3.32 µM
- IC50 (Jurkat): 6.77 µM
- IC50 (Daudi): 3.1 µM
- IC50 (PBMC [2]): > 20 µM
- IC50 (A549): 11.2 µM
- IC50 (NCI-H460): 12.9 µM
- IC50 [3]: 5.17 µM
- inhibition (PBMC [4]): Active
- inhibition at 100 µM (PBMC [5]): 100%
- viability at 100 µM [6]: > 70%

Structure (SMILES): O=C1C2=C(OC[C@@H]3c4cc5c(cc4O[C@H]23)OCO5)C(=O)c2c1ccc(O)c2O
- IC50 (K562): 2.95 µM
- IC50 (HL-60): 2.1 µM
